The record followed here is ChEMBL document CHEMBL1212911, “Identification of potent and selective amidobipyridyl inhibitors of protein kinase D” (J Med Chem, 2010).

Data set [1] concerns the target T1, Serine/threonine-protein kinase D1 (Homo sapiens, UniProt Q15139).
T1 sequence (Q15139 whole entry): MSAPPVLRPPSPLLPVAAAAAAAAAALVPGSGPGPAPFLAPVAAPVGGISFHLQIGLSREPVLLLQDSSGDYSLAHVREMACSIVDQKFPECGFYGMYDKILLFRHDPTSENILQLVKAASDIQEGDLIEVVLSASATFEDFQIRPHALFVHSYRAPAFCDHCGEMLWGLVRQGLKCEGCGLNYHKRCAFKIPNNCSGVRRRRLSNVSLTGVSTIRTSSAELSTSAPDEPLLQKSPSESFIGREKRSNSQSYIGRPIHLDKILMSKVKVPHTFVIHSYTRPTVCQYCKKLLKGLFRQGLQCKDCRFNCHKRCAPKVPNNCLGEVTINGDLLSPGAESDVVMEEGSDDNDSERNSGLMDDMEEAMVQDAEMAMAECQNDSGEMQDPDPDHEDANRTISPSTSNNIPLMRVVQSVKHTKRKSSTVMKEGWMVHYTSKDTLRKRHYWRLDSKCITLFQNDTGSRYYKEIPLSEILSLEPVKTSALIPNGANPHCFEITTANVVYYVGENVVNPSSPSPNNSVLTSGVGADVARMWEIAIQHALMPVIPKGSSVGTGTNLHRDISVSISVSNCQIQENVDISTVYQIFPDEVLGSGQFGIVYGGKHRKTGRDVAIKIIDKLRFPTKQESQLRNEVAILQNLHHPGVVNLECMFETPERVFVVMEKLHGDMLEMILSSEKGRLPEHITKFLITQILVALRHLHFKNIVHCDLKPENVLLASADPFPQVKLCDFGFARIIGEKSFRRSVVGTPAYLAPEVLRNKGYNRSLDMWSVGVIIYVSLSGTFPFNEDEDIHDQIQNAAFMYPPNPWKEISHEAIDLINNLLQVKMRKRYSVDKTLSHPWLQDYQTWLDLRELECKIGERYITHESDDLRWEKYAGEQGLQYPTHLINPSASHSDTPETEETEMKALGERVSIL
Description: Inhibition of PKD1 assessed as inhibition of HDAC5 neuclear export. In a few lines:
(§1)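 Neonatal rat ventricular myocytes infected with adenovirus encoding GFP-HDAC5 and plated on gelatin-coated wells. Cells exposed to compound and stimulated with PGF2α for 2 h, then fixed. Cytoplasmic versus nuclear GFP intensity quantified by high-content imaging.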

The target in data set [2] is Calcium/calmodulin-dependent protein kinase type II subunit beta (Homo sapiens) (UniProt Q13554). Description: Inhibition of human CaMK2beta. The conditions noted are these: concentration not given here. The method in brief: (§2)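 Selectivity screen run externally (Invitrogen SelectScreen). Percent inhibition measured at 1 μM compound, mean of 2 measurements.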
Chain of Calcium/calmodulin-dependent protein kinase type II subunit beta (Homo sapiens) (Q13554 whole entry): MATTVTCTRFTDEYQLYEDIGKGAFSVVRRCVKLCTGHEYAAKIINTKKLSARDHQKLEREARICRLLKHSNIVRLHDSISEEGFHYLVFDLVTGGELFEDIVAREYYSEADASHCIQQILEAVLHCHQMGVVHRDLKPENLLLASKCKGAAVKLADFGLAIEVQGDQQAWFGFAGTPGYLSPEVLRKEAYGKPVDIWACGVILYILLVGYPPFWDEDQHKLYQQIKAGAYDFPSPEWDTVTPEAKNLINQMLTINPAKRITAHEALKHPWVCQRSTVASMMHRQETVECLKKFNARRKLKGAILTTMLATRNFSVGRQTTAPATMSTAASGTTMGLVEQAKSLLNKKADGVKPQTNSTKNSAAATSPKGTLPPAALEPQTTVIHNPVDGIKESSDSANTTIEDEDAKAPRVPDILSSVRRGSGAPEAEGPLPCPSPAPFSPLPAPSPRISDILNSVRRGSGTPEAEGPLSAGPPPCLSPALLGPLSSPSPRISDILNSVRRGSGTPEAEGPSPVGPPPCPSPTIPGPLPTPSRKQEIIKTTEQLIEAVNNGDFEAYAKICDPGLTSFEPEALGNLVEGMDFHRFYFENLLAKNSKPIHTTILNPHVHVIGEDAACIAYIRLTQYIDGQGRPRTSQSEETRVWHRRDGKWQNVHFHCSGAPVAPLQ
The nature of data set [3]: Inhibition of alpha1 adrenoceptor.
The target of a further data set is Pkd1 (Rattus norvegicus) (UniProt Q9ERV0). Description: Inhibition of PKD1 in rat ventricular myosyte assessed as inhibition of HDAC5 neuclear export. In a few lines: as §1
Data set [4] is described as follows: Inhibition of PKC-mediated phosphorylation of Ser744/748.
In data set [5] the target is Protein kinase C delta type (Homo sapiens) (UniProt Q05655). In words: Inhibition of human PKCdelta. The note with it: concentration not given here. The method in brief:
as §2

Data set [6] addresses T2, Protein kinase C epsilon type (Homo sapiens) (UniProt Q02156).
T2 sequence (whole entry): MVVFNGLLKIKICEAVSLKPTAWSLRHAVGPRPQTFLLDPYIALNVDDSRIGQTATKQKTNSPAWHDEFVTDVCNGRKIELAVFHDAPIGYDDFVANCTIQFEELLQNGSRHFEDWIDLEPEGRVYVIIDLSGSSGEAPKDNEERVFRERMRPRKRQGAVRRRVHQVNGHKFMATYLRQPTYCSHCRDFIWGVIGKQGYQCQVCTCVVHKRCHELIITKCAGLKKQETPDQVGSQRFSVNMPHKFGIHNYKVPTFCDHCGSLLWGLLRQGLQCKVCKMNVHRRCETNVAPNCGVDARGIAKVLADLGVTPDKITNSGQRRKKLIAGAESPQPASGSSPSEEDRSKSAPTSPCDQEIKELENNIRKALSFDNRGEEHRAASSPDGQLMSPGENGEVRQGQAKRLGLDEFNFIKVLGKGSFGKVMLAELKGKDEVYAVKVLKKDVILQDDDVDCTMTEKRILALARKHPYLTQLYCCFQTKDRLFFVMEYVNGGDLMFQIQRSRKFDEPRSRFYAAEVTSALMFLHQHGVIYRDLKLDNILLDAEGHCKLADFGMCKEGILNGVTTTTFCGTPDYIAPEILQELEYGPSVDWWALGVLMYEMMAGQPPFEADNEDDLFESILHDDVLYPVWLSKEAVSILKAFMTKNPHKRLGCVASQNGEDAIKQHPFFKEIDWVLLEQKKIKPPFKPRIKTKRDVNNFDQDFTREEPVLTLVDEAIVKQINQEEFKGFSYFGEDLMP
Description: Inhibition of PKCepsilon. The note with it: concentration not given here.

Data set [7] addresses Calcium/calmodulin-dependent protein kinase type II subunit delta (Homo sapiens) (UniProt Q13557). Description: Inhibition of human CaMK2delta. The conditions noted are these: concentration not given here. In a few lines: as §2
The nature of data set [8]: Drug level in Dahl salt-sensitive rat left ventricle at 5 mg/kg, sc qd. The note with it: in vivo, read-out: Drug uptake.
The nature of data set [9]: Clearance in Sprague-Dawley rat at 2 mg/kg, iv and 5 mg/kg, po. The format is ADME, organism-based. The conditions noted are these: in vivo. The method in brief: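 Rats dosed iv 2 mg/kg (n = 2) or po 5 mg/kg (n = 3) in 10% NMP, 10% Cremophor, 80% pH 4.63 buffer. PK parameters derived from iv dosing, reported as mean ± SD.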
Data set [10] has as its system Rattus norvegicus. Description: Ex vivo inhibition of PKD in PBMC isolated from Dahl salt-sensitive sc dosed rat assessed as inhibition of PMA-induced HDAC phosphorylation.
Data set [11] concerns the target T3, Serine/threonine-protein kinase D1 (Homo sapiens) (UniProt Q15139).
T3 sequence (whole entry): T1 sequence (Q15139 whole entry)
Description: Inhibition of PKD1 autophosphorylation at 1 uM.

The target in data set [12] is Serine/threonine-protein kinase MARK1 (Homo sapiens) (UniProt Q9P0L2). Description: Inhibition of human MARK1. The conditions noted are these: concentration not given here. The method in brief: as §2
Chain of Serine/threonine-protein kinase MARK1 (Homo sapiens) (Q9P0L2 whole entry, looked up): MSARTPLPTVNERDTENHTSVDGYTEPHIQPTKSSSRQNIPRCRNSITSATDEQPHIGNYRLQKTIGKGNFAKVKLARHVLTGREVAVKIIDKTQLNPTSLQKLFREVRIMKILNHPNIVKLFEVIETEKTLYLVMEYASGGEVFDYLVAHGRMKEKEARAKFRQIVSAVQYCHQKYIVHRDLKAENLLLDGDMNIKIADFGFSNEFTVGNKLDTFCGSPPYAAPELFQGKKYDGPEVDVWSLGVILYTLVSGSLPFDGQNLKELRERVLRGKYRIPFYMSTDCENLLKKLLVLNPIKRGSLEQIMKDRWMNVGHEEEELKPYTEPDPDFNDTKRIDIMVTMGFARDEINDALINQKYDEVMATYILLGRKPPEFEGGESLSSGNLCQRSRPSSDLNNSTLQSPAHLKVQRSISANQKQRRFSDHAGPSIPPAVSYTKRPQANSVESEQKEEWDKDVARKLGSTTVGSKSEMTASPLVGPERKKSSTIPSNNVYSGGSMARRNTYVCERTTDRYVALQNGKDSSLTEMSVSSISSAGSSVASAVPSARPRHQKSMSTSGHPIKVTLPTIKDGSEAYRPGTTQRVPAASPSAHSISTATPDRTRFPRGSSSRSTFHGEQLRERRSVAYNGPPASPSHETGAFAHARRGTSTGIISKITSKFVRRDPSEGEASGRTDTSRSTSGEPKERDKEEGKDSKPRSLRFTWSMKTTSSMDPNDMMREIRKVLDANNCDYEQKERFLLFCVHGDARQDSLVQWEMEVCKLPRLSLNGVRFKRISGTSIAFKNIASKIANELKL
The species entered for data set [13] is Rattus norvegicus. In words: Inhibition of PMA-induced PKD autophosphorylation in Dahl salt-sensitive rat PBMC. The method in brief:
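Male Dahl salt-sensitive rats, 6–7 weeks old, were switched from a 0.49% to an 8.0% NaCl diet for 2 weeks. Dosing was daily sc (1.0 mL/kg) with vehicle (10% 1 N HCl/90% of 10% captisol, pH 4.6 buffer) or 0.5, 1.5 or 5 mg/kg compound. On day 14, PBMCs were isolated and stimulated with PMA. The read-out was PKD Ser916 autophosphorylation.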

The source made the active and inactive calls. The calls are words filed in the database; no cut-off is given here.

Chain of Protein kinase C delta type (Homo sapiens) (Q05655 whole entry, looked up): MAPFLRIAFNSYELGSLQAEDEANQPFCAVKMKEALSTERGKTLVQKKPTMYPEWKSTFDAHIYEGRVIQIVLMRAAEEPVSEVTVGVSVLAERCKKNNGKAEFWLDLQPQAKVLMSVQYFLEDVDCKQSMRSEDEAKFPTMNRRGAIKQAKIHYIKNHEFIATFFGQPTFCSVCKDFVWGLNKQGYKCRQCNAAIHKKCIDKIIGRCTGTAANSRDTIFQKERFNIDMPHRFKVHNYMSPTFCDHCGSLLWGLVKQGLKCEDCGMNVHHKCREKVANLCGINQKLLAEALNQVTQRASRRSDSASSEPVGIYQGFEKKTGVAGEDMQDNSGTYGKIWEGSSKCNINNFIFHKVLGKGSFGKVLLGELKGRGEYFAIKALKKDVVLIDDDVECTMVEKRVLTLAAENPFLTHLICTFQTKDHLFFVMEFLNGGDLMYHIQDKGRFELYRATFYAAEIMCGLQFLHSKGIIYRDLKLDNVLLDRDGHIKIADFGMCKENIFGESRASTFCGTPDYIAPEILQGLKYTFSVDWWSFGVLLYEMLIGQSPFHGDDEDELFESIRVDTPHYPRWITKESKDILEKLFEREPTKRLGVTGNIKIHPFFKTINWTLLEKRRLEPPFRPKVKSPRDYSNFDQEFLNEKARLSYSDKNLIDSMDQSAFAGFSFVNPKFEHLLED
Chain of Calcium/calmodulin-dependent protein kinase type II subunit delta (Homo sapiens) (Q13557 whole entry): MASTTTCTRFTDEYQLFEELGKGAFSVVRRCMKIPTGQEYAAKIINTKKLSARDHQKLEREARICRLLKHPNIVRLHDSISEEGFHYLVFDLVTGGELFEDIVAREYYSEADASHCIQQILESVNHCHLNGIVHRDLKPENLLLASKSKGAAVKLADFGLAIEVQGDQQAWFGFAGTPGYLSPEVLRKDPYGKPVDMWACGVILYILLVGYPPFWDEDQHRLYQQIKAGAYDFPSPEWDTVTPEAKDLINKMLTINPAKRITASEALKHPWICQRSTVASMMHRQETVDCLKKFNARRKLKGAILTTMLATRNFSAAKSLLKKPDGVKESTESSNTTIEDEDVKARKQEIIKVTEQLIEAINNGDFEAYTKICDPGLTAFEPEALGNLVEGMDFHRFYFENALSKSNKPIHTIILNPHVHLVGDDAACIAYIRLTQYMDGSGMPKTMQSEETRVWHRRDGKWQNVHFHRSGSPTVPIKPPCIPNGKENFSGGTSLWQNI

On to `NC(=O)c1cc(-c2ccnc(NC3CCCCC3)c2)nc(N2CCNCC2)c1`, for which the EC50 (commonly the concentration at which the effect is half-maximal) in data set [1] was found to be 77 nM. In addition, the inhibition (usually the drop in the measured response relative to a control, in per cent) in [2] is 3%; in data set [5], 22%; in [6] it was -3%; in [7], 26%; in [12], 24%. For the same molecule, 3000 nM corresponded to half-maximal inhibition in data set [3] (IC50). Moreover, the inhibition result (on Pkd1 (Rattus norvegicus); in data set [11]) was “Active” in each case. For the same molecule, the inhibition result (in data set [4]; in the data set filed under Rattus norvegicus [13]) was “inactive” throughout. The concentration in data set [8] is 12 µM. In data set [9], the clearance came out at 97 mL/min/kg. For the same molecule, in the data set with Rattus norvegicus [10], the result was Active.
